# Results gathered from unrelated publications.
# Lines come from different studies, so protocols differ.
# Target: Calcium/calmodulin-dependent protein kinase type 1 (CAMK1, Homo sapiens, UniProt Q14012)
SMILES,assay,setting,remaining binding
CO[C@H]1CC[C@H](CNc2ccc(S(=O)(=O)NC(=O)c3ccc(N4CCN(CC5=C(c6ccc(Cl)cc6)CC(C)(C)CC5)CC4)cc3Oc3cnc4[nH]ccc4c3)cc2[N+](=O)[O-])CC1,"cell-free assay, competition with immobilised ligand",1 µM,88%
CCN1CCN(Cc2ccc(C(=O)Nc3ccc(C)c(Oc4ccc5c(c4)CC(=O)N5)c3)cc2C(F)(F)F)CC1,"binding, competition with immobilised ligand",1 µM,100%
CCCOc1ccc([C@H]2[C@H](C(=O)O)[C@@H](c3ccc4c(c3)OCO4)CN2CC(=O)Nc2c(CC)cccc2CC)cc1,"cell-free assay, competition with immobilised ligand",1 µM,93%
Cc1cnn2ncc(-c3ccnc(N(C)C)n3)c2c1,binding,1 µM,92%
CN(C)CC#Cc1ccc(OCCCc2sc(N3CCc4cccc(C(=O)Nc5nc6ccccc6s5)c4C3)nc2C(=O)O)c(F)c1,"cell-free assay, competition with immobilised ligand",1 µM,93%
Cc1cnc(Nc2ccc(C(=O)N3CCC(N4CCCC4)CC3)cc2)nc1-c1cc2ccccc2s1,"binding, competition with immobilised ligand",1 µM,30%
c1cnn2ncc(-c3ccnc(N4CCC45COC5)n3)c2c1,binding,1 µM,80%
O=C(Nc1c[nH]nc1C(=O)NC1CCNCC1)c1cc(F)cc(F)c1,"binding, competition with immobilised ligand",1 µM,74%
N[C@H]1CCN(c2nccc(-c3cnn4ncccc34)n2)C1,binding,1 µM,88%
O=C(c1ccc(Nc2ncc(Cl)c(-c3ccc(Cl)s3)n2)cc1)N1CCC(N2CCCC2)CC1,"binding, competition with immobilised ligand",1 µM,54%
O=C(NC[C@@H]1[C@H]2CN(C(=O)OCc3cc(C(F)(F)F)cc(C(F)(F)F)c3)C[C@@H]12)c1ccc2[nH]nnc2c1,"cell-free assay, competition with immobilised ligand",1 µM,77%
COc1cnc(Nc2cccc(S(N)(=O)=O)c2)nc1N1CCN(c2ccccc2)C(=O)C1,"binding, competition with immobilised ligand",1 µM,100%
CN(c1nccc(-c2cnn3ncccc23)n1)C1CC1,binding,1 µM,82%
c1cncc(-c2cccc(Nc3nccc(NC4CCCCC4)n3)c2)c1,"binding, competition with immobilised ligand",10 µM,53%
F[C@@H]1CCN(c2nccc(-c3cnn4ncccc34)n2)C1,binding,1 µM,100%
Nc1ncc2c(n1)-c1c([nH]c3ccc(C#CC4CC4)cc13)CCCC2,"binding, competition with immobilised ligand",1 µM,100%
CC1=C(C#N)C(c2ccc3c(c2)c(NC(=O)c2ccccc2C)nn3C)C(C#N)=C(C)N1,"cell-free assay, competition with immobilised ligand",1 µM,98%
CN(C)c1nccc(-c2cnc3ncccn23)n1,binding,1 µM,68%
COc1ccc2c(c1)O[C@H](c1ccc(OC)c(OC)c1)C[C@@H]2NC(=O)C1(c2ccc3c(c2)OC(F)(F)O3)CC1,"cell-free assay, competition with immobilised ligand",1 µM,100%
CNC(=O)[C@@H]1CC[C@@H](n2c(-c3ccc4cnccc4c3)nc3ccc(C(=O)NCc4cccc(C(N)=O)c4)cc32)C1,"binding, competition with immobilised ligand",1 µM,99%
O=C(c1ccc(Nc2ncc(Cl)c(-c3cc4ccccc4s3)n2)cc1)N1CCC(N2CCCC2)CC1,"binding, competition with immobilised ligand",1 µM,58%
